Columns and labels:
[1] = target: T1, Vascular cell adhesion protein 1 (Homo sapiens, UniProt P19320); test: Inhibition of VCAM-1 in human endothelial cells
T1 sequence (P19320 whole entry): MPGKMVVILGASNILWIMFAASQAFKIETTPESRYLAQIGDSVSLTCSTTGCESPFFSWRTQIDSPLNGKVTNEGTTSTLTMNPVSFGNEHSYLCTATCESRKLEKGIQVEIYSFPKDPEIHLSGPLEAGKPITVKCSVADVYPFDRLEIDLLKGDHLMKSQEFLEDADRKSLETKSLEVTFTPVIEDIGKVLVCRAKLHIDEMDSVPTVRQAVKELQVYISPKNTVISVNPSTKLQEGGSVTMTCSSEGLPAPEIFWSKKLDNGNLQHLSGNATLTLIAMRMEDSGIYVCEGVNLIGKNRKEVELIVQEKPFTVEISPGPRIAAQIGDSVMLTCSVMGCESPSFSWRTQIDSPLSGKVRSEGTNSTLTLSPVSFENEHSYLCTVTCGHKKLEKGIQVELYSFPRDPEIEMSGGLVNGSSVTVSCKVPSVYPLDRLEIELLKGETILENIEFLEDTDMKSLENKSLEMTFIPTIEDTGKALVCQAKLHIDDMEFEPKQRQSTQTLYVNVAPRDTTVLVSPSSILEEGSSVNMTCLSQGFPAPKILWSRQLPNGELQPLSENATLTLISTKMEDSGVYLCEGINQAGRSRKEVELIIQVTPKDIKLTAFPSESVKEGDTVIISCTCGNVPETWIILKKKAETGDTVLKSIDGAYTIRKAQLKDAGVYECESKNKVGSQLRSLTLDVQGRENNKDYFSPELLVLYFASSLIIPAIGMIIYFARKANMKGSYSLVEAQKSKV
How it was run: (§1)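 Whole-cell ELISA on primary HUVECs plated at 5 × 10^4 cells/mL in EBM/2% FBS with growth supplements. Compound preincubated 24 h at 37 °C, then inducer added (TNFα at 5 ng/mL final, or IL-1β or PMA in its place) for 6 h at 37 °C. Mouse monoclonal anti-E-selectin, anti-ICAM-1 or anti-VCAM-1 was applied overnight at 4 °C, then HRP anti-mouse IgG. Detection with OPD, A490. Triplicate assays.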

[2] = target: T1, Vascular cell adhesion protein 1; test: In vitro inhibitory potency compared to IL1-beta induced VCAM-1 expression in human endothelial cells (ELISA assay)
How it was run: (§2)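 Primary HUVECs seeded at 5 × 10^4 cells/mL in EBM/2% FBS with EGF, bovine brain extract and gentamicin. Compound added next day for 24 h at 37 °C, then inducer (IL-1β or PMA, level not stated) for 6 h at 37 °C. Whole-cell ELISA used mouse monoclonal anti-ICAM-1 or anti-VCAM-1, HRP donkey anti-mouse IgG and OPD, read at 490 nm. Run in triplicate.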

[3] = target: T1, Vascular cell adhesion protein 1; test: In vitro inhibitory potency compared to PMA induced VCAM-1 expression in human endothelial cells (ELISA assay); how it was run: as §2
[4] = Inhibition of VCAM-1 in human endothelial cells
[5] = target: T1, Vascular cell adhesion protein 1; test: In vitro inhibitory potency compared to PMA induced VCAM-1 in human endothelial cells (ELISA assay); how it was run: as §1
[6] = target: T1, Vascular cell adhesion protein 1; test: In vitro inhibitory potency compared to TNF-alpha induced VCAM-1 in human endothelial cells (ELISA assay); how it was run: as §1
[7] = target: T1, Vascular cell adhesion protein 1; test: In vitro inhibitory potency compared to IL1-beta induced VCAM-1 in human endothelial cells (ELISA assay); how it was run: as §1

SMILES	IC50 [1] [µM]	IC50 [2] [µM]	IC50 [3] [µM]	IC50 [4] [µM]	IC50 [5] [µM]	IC50 [6] [µM]	IC50 [7] [µM]
Cc1ccc(Sc2cncc3sc(C(N)=O)cc23)cc1 [4-p-Tolylsulfanyl-thieno[2,3-c]pyridine-2-carboxylic acid amide]	> 1						
CNC(=O)c1cc2c(Oc3ccc(Cl)cc3)cncc2s1 [4-(4-Chloro-phenoxy)-thieno[2,3-c]pyridine-2-carboxylic acid methylamide]		0.07	0.2	> 1			
NC(=O)c1cc2c(Oc3ccc(Br)cc3)cncc2s1 [4-(4-Bromo-phenoxy)-thieno[2,3-c]pyridine-2-carboxylic acid amide]				0.048	0.02	0.008	0.007

— BindingDB's records for doi:10.1021/jm0101702 (Abbott Laboratories, 2001)
